Results as given in ChEMBL document CHEMBL4004866, “6-Benzylidene-2-[4-(pyridin-3-ylcarboxy)benzylidene]cyclohexanones: A novel cluster of tumour-selective cytotoxins” (Bioorg Med Chem Lett, 2017).
The source made the active and inactive calls. No cut-off for these calls is given here.

Experiments:
[1] = Cytotoxicity against human Molt4/C8 cells assessed as growth inhibition after 72 hrs by coulter counter method; type: functional, cell-based; settings: Molt4/C8, 72 h
[2] = tested on: L1210; assay: Cytotoxicity against mouse L1210 cells assessed as growth inhibition after 48 hrs by coulter counter method; type: functional, cell-based; settings: L1210, 48 h
[3] = tested on: CCRF-CEM; assay: Cytotoxicity against human CEM cells assessed as growth inhibition after 72 hrs by coulter counter method; type: functional, cell-based
[4] = tested on: HSC-4; assay: Cytotoxicity against human HSC4 cells after 48 hrs by MTT assay; type: functional; settings: HSC-4, 48 h
[5] = Selectivity index, ratio of CC50 for HGF to CC50 for human HSC4 cells
[6] = tested on: Mus musculus; assay: Toxicity in mouse assessed as mortality at 30 to 300 mg/kg, ip after 0.5 to 4 hrs; type: organism-based; settings: in vivo
Procedure, shortened: (§1)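 Mice were given compound intraperitoneally at 30, 100 and 300 mg/kg. Animals were checked for survival and neurological deficit at 0.5 and 4 h after dosing.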

[7] = tested on: HSC-2; assay: Cytotoxicity against human HSC2 cells after 48 hrs by MTT assay; type: functional; settings: HSC-2, 48 h
[8] = Cytotoxicity against HPLF after 48 hrs by MTT assay; type: cell-based; settings: human, HPLF cells
Procedure, shortened: (§2)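 Nonmalignant human cells were exposed to compounds for 48 h at 37 °C. CC50 was taken as the concentration cytotoxic to 50% of cells.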

[9] = Selectivity index, ratio of CC50 for HGF to CC50 for human HSC2 cells; settings: pooled result: one value given for 3 cell lines, strains, targets or settings
[10] = Cytotoxicity against human HPC after 48 hrs by MTT assay; type: cell-based; settings: HPC cells; procedure, shortened: as §2
[11] = Selectivity index, ratio of CC50 for human HPC to CC50 for human HSC4 cells
[12] = tested on: HL-60; assay: Cytotoxicity against human HL60 cells after 48 hrs by MTT assay; type: functional; settings: HL-60, 48 h
[13] = tested on: HSC-3; assay: Cytotoxicity against human HSC3 cells after 48 hrs by MTT assay; type: functional; settings: HSC-3, 48 h
[14] = Selectivity index, ratio of CC50 for HGF to CC50 for human HL60 cells; settings: pooled result: one value given for 3 cell lines, strains, targets or settings
[15] = Selectivity index, ratio of CC50 for HGF to CC50 for human HSC3 cells; settings: pooled result: one value given for 3 cell lines, strains, targets or settings
[16] = tested on: Rattus norvegicus; assay: Toxicity in rat assessed as overt toxicity at 30 mg/kg, po after 0.25 to 4 hrs; type: organism-based; settings: in vivo
Procedure, shortened: (§3)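 Rats received a single oral dose and were examined for overt toxicity at 0.25, 0.5, 1, 2 and 4 h.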

[17] = Selectivity index, ratio of CC50 for HPLF to CC50 for human HSC4 cells
[18] = Cytotoxicity against HGF after 48 hrs by MTT assay; type: cell-based; settings: human, HGF cells; procedure, shortened: as §2
[19] = Toxicity in ip dosed mouse; type: organism-based; settings: in vivo; procedure, shortened: as §1
[20] = Chemical stability in pH 7.4 buffer/dimethylsulfoxide after 48 hrs by 1H NMR method; type: physicochemical; settings: pH 7.4, 48 h
Procedure, shortened: (§4)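 Compound solutions were incubated for 48 h at 37 °C, the same time and temperature as the in vitro assays, and checked for hydrolysis to the corresponding phenol.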

[21] = tested on: Serum; assay: Drug metabolism in rat serum/dimethylsulfoxide assessed as 6-benzylidene-2-(4-hydroxybenzylidene)cyclohexanone formation after 48 hrs by 1H NMR method; type: ADME, cell-free; procedure, shortened: as §4
[22] = tested on: Rattus norvegicus; assay: Toxicity in rat assessed as overt toxicity at 50 mg/kg, po after 0.25 to 4 hrs; type: organism-based; settings: in vivo; procedure, shortened: as §3
[23] = Chemical stability in deuterium oxide/deuterated dimethylsulfoxide after 48 hrs by 1H NMR method; type: physicochemical; procedure, shortened: as §4
[24] = tested on: HSC-2; assay: Cell cycle arrest in human HSC2 cells assessed as accumulation at G2/M phase at 7 uM after 24 hrs by propidium iodide staining-based method (reference value: 11%); type: functional
[25] = tested on: Mus musculus; assay: Neurotoxicity in mouse at 300 mg/kg, ip after 0.5 hrs; type: toxicity, organism-based; settings: in vivo
Procedure, shortened: (§5)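 Mice received intraperitoneal doses of 30, 100 and 300 mg/kg. Animals were scored for survival and neurological deficit at 0.5 and 4 h after dosing.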

[26] = tested on: HSC-2; assay: Induction of apoptosis in human HSC2 cells assessed as PARP1 cleavage at 7 uM after 24 hrs by chemiluminescence method; type: functional, cell-based
[27] = tested on: HSC-3; assay: Induction of apoptosis in human HSC3 cells assessed as PARP1 cleavage at 7 uM after 24 hrs by chemiluminescence method; type: functional, cell-based
[28] = tested on: Mus musculus; assay: Neurotoxicity in mouse at 300 mg/kg, ip after 4 hrs; type: toxicity, organism-based; settings: in vivo; procedure, shortened: as §5
[29] = tested on: HSC-2; assay: Cell cycle arrest in human HSC2 cells assessed as accumulation at S phase at 7 uM after 24 hrs by propidium iodide staining-based method (reference value: 13%); type: functional
[30] = tested on: HSC-2; assay: Cell cycle arrest in human HSC2 cells assessed as accumulation at G0/G1 phase at 7 uM after 24 hrs by propidium iodide staining-based method (reference value: 73%); type: functional

SMILES	IC50 [1]	IC50 [2]	IC50 [3]	CC50 [4]	Selectivity Index [5]	Activity [6]	CC50 [7]	CC50 at 48 h [8]	Selectivity Index [9]	CC50 at 48 h [10]	Selectivity Index [11]	CC50 [12]	CC50 [13]	Selectivity Index [14]	Selectivity Index [15]	Selectivity Index [17]	CC50 at 48 h [18]	other results
Cc1ccc(/C=C2\CCC/C(=C\c3ccc(O)cc3)C2=O)cc1	5.22 µM	7.41 µM	4.31 µM	–	–	–	–	–	–	–	–	–	–	–	–	–	–	–
O=C1/C(=C/c2ccc(O)cc2)CCC/C1=C\c1ccc(Cl)cc1	4.9 µM	6.44 µM	2.69 µM	–	–	–	–	–	–	–	–	–	–	–	–	–	–	–
O=C1/C(=C/c2ccc(O)cc2)CCC/C1=C\c1ccc(O)cc1	5.52 µM	13.5 µM	6.84 µM	–	–	–	–	–	–	–	–	–	–	–	–	–	–	–
Cc1ccc(/C=C2\CCC/C(=C\c3ccc(OC(=O)c4cccnc4)cc3)C2=O)cc1	2.88 µM	12.8 µM	9.49 µM	94.3 µM	>1.93	Non-Toxic	90.3 µM	163 µM	>2.02	> 200 µM	>1.93	1.9 µM	98 µM	>95.8	>1.86	>1.93	184 µM	Activity [16]: Non-Toxic
O=C1/C(=C/c2ccc(OC(=O)c3cccnc3)cc2)CCC/C1=C\c1ccc(OC(=O)c2cccnc2)cc1	22.6 µM	213 µM	169 µM	–	–	Non-Toxic	–	–	–	–	–	–	–	–	–	–	–	–
COc1ccc(/C=C2\CCC/C(=C\c3ccc(O)cc3)C2=O)cc1	4.18 µM	6.85 µM	5.68 µM	–	–	–	–	–	–	–	–	–	–	–	–	–	–	–
O=C1/C(=C/c2ccc(Cl)cc2)CCC/C1=C\c1ccc(OC(=O)c2cccnc2)cc1	7.89 µM	29.6 µM	17.4 µM	37.3 µM	4.67	Non-Toxic	30.5 µM	154 µM	5.71	179 µM	4.67	10.5 µM	33.7 µM	16.6	5.16	4.67	190 µM	–
O=C1/C(=C/c2ccccc2)CCC/C1=C\c1ccc(OC(=O)c2ccccc2)cc1	10.4 µM	46.7 µM	40.4 µM	–	–	Non-Toxic	–	–	–	–	–	–	–	–	–	–	–	–
N[C@@H](Cc1ccc(N(CCCl)CCCl)cc1)C(=O)O [MELPHALAN]	–	–	–	46 µM	1.46	–	12 µM	92 µM	5.61	37 µM	1.46	0.89 µM	46 µM	75.6	1.46	1.46	73 µM	LD50 [19]: 21.7 mg/kg
O=C(O)c1cccnc1 [NIACIN]	> 500 µM	> 500 µM	> 500 µM	> 200 µM	1	–	> 200 µM	> 200 µM	1	> 200 µM	1	> 200 µM	> 200 µM	1	1	1	> 200 µM	–
COc1ccc(/C=C2\CCC/C(=C\c3ccc(OC(=O)c4cccnc4)cc3)C2=O)cc1	1.19 µM	7.63 µM	9.85 µM	22.7 µM	>8.81	Non-Toxic	30.3 µM	> 200 µM	>6.6	> 200 µM	>8.81	2.3 µM	16 µM	>87	>12.5	>8.81	> 200 µM	–
O=C1/C(=C/c2ccc(OC(=O)c3cccnc3)cc2)CCC/C1=C\c1ccc([N+](=O)[O-])cc1	38.1 µM	61.1 µM	48.1 µM	> 200 µM	1	Non-Toxic	112 µM	> 200 µM	>1.79	> 200 µM	1	> 200 µM	> 200 µM	1	1	1	> 200 µM	–
O=C1/C(=C/c2ccccc2)CCC/C1=C\c1ccc(O)cc1	5.17 µM	7.32 µM	5.82 µM	–	–	–	–	–	–	–	–	–	–	–	–	–	–	–
O=C1/C(=C/c2ccccc2)CCC/C1=C\c1ccc(OC(=O)c2cccnc2)cc1	1.62 µM	8.71 µM	7.3 µM	15.9 µM	6.67	Non-Toxic	12.5 µM	60 µM	8.48	142 µM	6.67	1.5 µM	17.7 µM	70.7	5.99	6.67	116 µM	Stability [20]: Stable; Drug metabolism [21]: Metabolite_Notdetected; Activity [22]: Non-Toxic; Stability [23]: Stable; Activity [24]: 1.5%; Activity [25]: Toxic; Activity [26]: Active; Activity [27]: inactive; Activity [28]: Non-Toxic; Activity [29]: 9.7%; Activity [30]: 86%
Cc1ccc(/C=C2\CCC/C(=C\c3ccc(OC(=O)c4ccccc4)cc3)C2=O)cc1	5.7 µM	37.9 µM	10.6 µM	–	–	Non-Toxic	–	–	–	–	–	–	–	–	–	–	–	–
